In the library only some 2.5% were active in any assay of this set; here they are far more common.
ABHD4 inh: ABHD4 (mouse) inhibition, primary FP screen | Q8VD66 | inhibition, % at 8.92 µM | purified mABHD4, FP-Rh probe fluorescence polarization | 370,000 tested, 0.54% active | AID 720543;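 active means inhibition exceeding the mean over every tested compound plus 3 SD, cut at about 30% in these data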
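assay system = mABHD4 protein | compound dosing = single nominal dose of 8.92 µM, 0.89% DMSO final | read-out basis = percent inhibition of probe binding, normalized to plate controls | schedule = Enzyme–compound pre-incubation 45 min, then probe 60 min, both 25 °C | detection = fluorescence polarization, excitation 525 nm, emission 598 nm, BODIPY TMR filters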
SIAE primary: blocks human sialic acid acetylesterase. Q9HAT2. SIAE FP-Rh probe binding, fluorescence polarization. inhibition, % at 9.66 µM. 370,000 tested, 0.69% active. AID 1053197;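 active means inhibition above a cutoff: mean of compounds within the control limits plus 3 SD of those, cut at about 17% in these data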
Target sequence (Q9HAT2 whole entry, looked up): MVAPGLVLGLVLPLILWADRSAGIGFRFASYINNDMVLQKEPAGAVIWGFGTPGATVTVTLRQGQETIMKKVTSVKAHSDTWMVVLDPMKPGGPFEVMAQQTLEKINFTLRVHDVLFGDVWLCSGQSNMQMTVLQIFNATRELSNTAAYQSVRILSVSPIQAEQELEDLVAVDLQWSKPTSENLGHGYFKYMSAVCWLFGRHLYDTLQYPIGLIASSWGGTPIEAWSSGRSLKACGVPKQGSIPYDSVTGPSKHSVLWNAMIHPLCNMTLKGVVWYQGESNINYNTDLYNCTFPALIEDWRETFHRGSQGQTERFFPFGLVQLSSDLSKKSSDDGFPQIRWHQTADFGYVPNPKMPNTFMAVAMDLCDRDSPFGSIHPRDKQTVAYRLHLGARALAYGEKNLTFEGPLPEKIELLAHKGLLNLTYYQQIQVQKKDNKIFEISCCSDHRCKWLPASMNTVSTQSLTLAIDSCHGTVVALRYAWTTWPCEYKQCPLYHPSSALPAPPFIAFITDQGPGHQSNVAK
HTRA1 inhibitor: HTRA1 (human) protease inhibition | recombinant HTRA1, FP-rhodamine activity-based probe, fluorescence polarization | inhibition, % at 5.96 µM | 340,000 tested, 0.5% active | AID 504803; in the data active means inhibition above about 36%
TCR-CD3 inh: inhibitors of human TCR-CD3 interaction; TAMRA-labeled TCR probe fluorescence, biochemical; inhibition, % at 9.4 µM; 360,000 tested, 0.37% active; in the data active means inhibition above about 19%;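 further: recombinant mutant TCR 2C K166C tagged with TAMRA read by polarization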
PRMT1 FP inh: inhibitors of human PRMT1; recombinant PRMT1, activity-based probe fluorescence polarization; inhibition, % at 2.79 µM; Q99873; 370,000 tested, 1.3% active; AID 652257;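 active means inhibition above about 21% made by adding two undisclosed values, limit read from the data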
PRMT1 inh conf: PRMT1 (human) inhibition, FP confirmation | shares compounds with PRMT1 FP inh | recombinant His-PRMT1, activity-based probe fluorescence polarization | inhibition, % at 2.79 µM | 3,300 tested, 42% active | AID 687036;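 active means mean inhibition across replicates above the hit cutoff derived for the earlier primary screen, cut at about 22% in these data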
Of the large screens only hits and unclear results are named; the others gave an inactive call (follow-up assays come after a bar, where shown).

c1coc(-c2cc3nc(NC4CCCCC4)ccn3n2)c1	PRMT1 FP inh 28.9 (no result: HTRA1 inhibitor) | PRMT1 inh conf inactive
CCSc1nnc(N2C(=O)C(O)=C(C(=O)c3ccco3)C2c2cccc(OC)c2)s1 (stereo unspecified)	PRMT1 FP inh 30.8 | PRMT1 inh conf inactive
CC(=O)Nc1sc2c(c1-c1nc3ccccc3s1)CNC2	PRMT1 FP inh 26.5 (no result: HTRA1 inhibitor, TCR-CD3 inh) | PRMT1 inh conf inactive
CC(=O)N1CCCN(C(=O)CCn2nnc3ccccc32)CC1	none (no result: HTRA1 inhibitor, TCR-CD3 inh)
Cn1c(=O)oc2cc(S(=O)(=O)N3CCN(CCO)CC3)ccc21	none (no result: HTRA1 inhibitor, TCR-CD3 inh)
CC(=O)Nc1ccc(SCC(=O)c2cc(C)n(C)c2C)cc1	PRMT1 FP inh 36 | PRMT1 inh conf inactive
Cc1cccc2c1CC(C)(C)N/C2=C\C(N)=O	PRMT1 FP inh 45.3 | PRMT1 inh conf 44.5
O=C(O)CN1C(=O)/C(=C\C(Br)=C\c2ccccc2)SC1=S	PRMT1 FP inh 31 | PRMT1 inh conf 33
Cc1ccc(-c2nc(C3CCCN(S(=O)(=O)c4cccs4)C3)no2)cc1 (stereo unspecified)	none (no result: HTRA1 inhibitor, TCR-CD3 inh)
O=C(c1ccccc1)C1CCN(c2ncnc3sccc23)CC1	none (no result: HTRA1 inhibitor, TCR-CD3 inh)
O=C(O)c1ccc(-n2cccc2/C=C2/NC(=O)N(c3cccc(Cl)c3)C2=O)cc1	PRMT1 FP inh 29 | PRMT1 inh conf inactive
Cc1ccc(NC(=O)c2cc(N3C(=O)C=CC3=O)ccc2N2CCOCC2)cc1Cl	PRMT1 FP inh 90 | PRMT1 inh conf 103
O=S(=O)(Nc1cccnc1Cl)c1ccc(F)cc1	none
C=CCN1C(=O)N/C(=C/c2ccc(C)o2)C1=O	PRMT1 FP inh 62.7 | PRMT1 inh conf 28.8
CCC1CCCCN1S(=O)(=O)c1ccc(NC(=O)c2nc(S(C)(=O)=O)ncc2Cl)cc1 (stereo unspecified)	PRMT1 FP inh 50 | PRMT1 inh conf 47
OCCNc1c2ccccc2nc2c(F)c(F)c(F)c(F)c12	none
CCc1sc(C(C2C(=O)CC(C)(C)CC2=O)C2C(=O)CC(C)(C)CC2=O)cc1[N+](=O)[O-]	PRMT1 FP inh 47.6 | PRMT1 inh conf 49.9
COC(=O)c1ccccc1SC(CC(=O)c1ccccc1)c1ccc(F)cc1 (stereo unspecified)	PRMT1 FP inh 42.6 | PRMT1 inh conf 48.0
COC(=O)[C@]12C[C@H](CC(=O)NCC34CC5CC(CC(C5)C3)C4)C(=O)N(Cc3ccc(Cl)cc3Cl)C1=C[C@H](C(C)(C)C)O[C@@H]2C	none (no result: HTRA1 inhibitor, TCR-CD3 inh)
CC(C(=O)NC1C(=O)N2C(C(=O)O)=C(CSc3nnnn3C)CSC12)n1cc(Br)cn1 (stereo unspecified)	none
CCC[C@H]1[C@@H](OC(=O)NCCc2c[nH]c3ccccc23)CC[C@@]23CCCN2C(=O)CCC[C@@H]13	none (no result: HTRA1 inhibitor, TCR-CD3 inh)
O=C1C[C@@H](C(=O)Nc2ccc(Cl)cc2)[C@@H](c2ccccc2)O1	none (no result: HTRA1 inhibitor, TCR-CD3 inh)
O=C(OCC(=O)c1cccs1)c1ccccc1	none
O=C(N1CCOCC1)N1CC[C@H]2[C@H](CCCN2Cc2cc(F)cc(F)c2)C1	none (no result: HTRA1 inhibitor, TCR-CD3 inh)
CCCn1c(SCC(=O)N2CC(=O)Nc3ccccc32)nc2ccccc21	PRMT1 FP inh 37 | PRMT1 inh conf 24
Oc1ccc(Nc2ccnc3cc(Cl)ccc23)cc1	none
C=CC[C@@H]1NN2C(=O)[C@@H](CCCC)[C@@H]3c4ccccc4C=NN3[C@@H]2c2ccccc21	none (no result: HTRA1 inhibitor, TCR-CD3 inh)
O=C(CSC1=NCCS1)NC(c1ccccc1)c1ccccc1	PRMT1 FP inh 57.6 | PRMT1 inh conf 66.0
COC(=O)[C@]12C[C@H](CC(=O)NCc3ccc(OC)c(OC)c3)C(=O)N(Cc3ccco3)C1=C[C@H](C(C)(C)C)O[C@@H]2C	none (no result: HTRA1 inhibitor, TCR-CD3 inh)
O=C(Cc1ccccc1)Nc1cccc(N2C(=O)C=CC2=O)c1	PRMT1 FP inh 96.3 | PRMT1 inh conf 94.8
CC(=O)OCC1=C(C(=O)O)N2C(=O)[C@@H](NC(=O)CSc3ccncc3)[C@H]2SC1	none
Cc1cc(N/N=C/c2ccc(O)cc2O)c2ccccc2n1	none
N#Cc1c(C(F)(F)F)cc(-c2ccco2)nc1SCc1ccncc1	none
COc1ccc(Cc2c(-c3ccco3)nc3c(C)cc(Br)cn23)c(C)c1	none (no result: HTRA1 inhibitor)
CCC(C)(C)C1CCC(=NNc2nc3ccccc3[nH]2)CC1 (stereo unspecified)	none
NS(=O)(=O)c1cccc(NC(=O)CSc2nc3ccccc3c(=O)n2Cc2ccco2)c1	PRMT1 FP inh 80 | PRMT1 inh conf inactive
CN=Cc1sc2ccccc2c1O	PRMT1 FP inh 52.2 | PRMT1 inh conf 27.1
Nc1c(C(=O)Nc2ccccc2F)sc2nc(-c3ccco3)ccc12	PRMT1 FP inh 46.5 | PRMT1 inh conf 41.6
CC(CCc1ccccc1)NCC(O)c1ccc(O)c(C(N)=O)c1 (stereo unspecified)	none
CCOC(=O)C1CCCN(S(=O)(=O)c2cc3c(cc2Cl)NC(=O)CO3)C1 (stereo unspecified)	PRMT1 FP inh 34.1 | PRMT1 inh conf inactive
O=S1(=O)c2ccc(N3CCC[C@@H]3CO)cc2O[C@@H]2CCN1C2	none (no result: HTRA1 inhibitor, TCR-CD3 inh)
CC(C)(C)OC(=O)N1Cc2cc3ccccc3nc2C1	none
C=CCNC(=O)C1CC(=O)N(c2ccc(OCC(=O)Nc3ccc(C)cc3)cc2)C1 (stereo unspecified)	none
CCN1/C(=C/C(C)=C/c2sc3ccccc3[n+]2CC)Sc2ccccc21	PRMT1 FP inh 97.8 | PRMT1 inh conf inactive
Cc1sc(NC(=S)NC(=O)c2ccco2)c(C#N)c1C	PRMT1 FP inh 48.7 | PRMT1 inh conf inactive
Cn1c(SCc2nnc(-c3ccccc3Br)o2)nc2sc3c(c2c1=O)CCC3	PRMT1 FP inh 29 | PRMT1 inh conf inactive
CC(C)C[C@@H](NC(=O)OC(C)(C)C)C(=O)N1O[C@]23C=C[C@]14C[C@@H](O)CC[C@]4(C)C2CC[C@]1(C)[C@@H]([C@H](C)/C=C/[C@H](C)C(C)C)CC[C@H]13 (stereo partly specified)	none (no result: HTRA1 inhibitor)
CCOC(=O)[C@@]12CCCC=C1N(CCc1ccc(Cl)cc1)C(=O)[C@H]2CC(=O)NCCCCc1ccccc1	none (no result: HTRA1 inhibitor, TCR-CD3 inh)
O=S1(=O)c2ccc(Br)cc2OC[C@H](Cc2ccccc2)N1Cc1cn(Cc2ccc(Br)cc2)nn1	none (no result: HTRA1 inhibitor, TCR-CD3 inh)
COc1ccc(Cn2ccc3ccc(-c4ccc5ccn(Cc6ccc(OC)cc6)c5c4)cc32)cc1	none (no result: HTRA1 inhibitor, TCR-CD3 inh)
Cc1cc(N2CCN(C(=O)Oc3ccc(-c4ccccc4)cn3)CC2)c2ccccc2n1	none (no result: HTRA1 inhibitor, TCR-CD3 inh)
O=C(CCCN1C(=O)/C(=C\c2cccs2)SC1=S)Nc1ccc(O)cc1C(=O)O	none
O=C1C=C(O)c2cccc3cccc1c23	PRMT1 FP inh 48 | PRMT1 inh conf inactive
COc1cccc(/C=C2\SC(=S)N(CCCC(=O)N3CCCC3)C2=O)c1	none
Cc1ccc(Cc2c(-c3ccc(C)cc3)nc3ccc(Br)cn23)cc1	none
COc1cc(/C=N/n2c(-c3cc(-c4ccccc4)n[nH]3)n[nH]c2=S)ccc1OCc1ccccc1	PRMT1 FP inh 26.3 (no result: HTRA1 inhibitor, TCR-CD3 inh) | PRMT1 inh conf inactive
CCCCNC(=O)O[C@H]1CC[C@@]23CCCN2C(=O)CCC[C@H]3[C@H]1CCC	none (no result: HTRA1 inhibitor, TCR-CD3 inh)

Screens: PubChem, The Scripps Research Institute Molecular Screening Center
